pIC50: −log10 of the molar value. Activity calls are given as the source filed them. No cut-off for these calls is given here.
Assays:
MDA-MB-231 = assay: Antiproliferative activity against human MDA-MB-231 cells after 48 hrs by SRB assay; format: functional, cell-based; conditions: MDA-MB-231, 48 h
In short: (§1)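 SRB assay: 5,000-10,000 cells/well plated, 24 h at 37 °C/5% CO2 before drug; seven concentrations from 100 μM down (two- to ten-fold serial dilutions, DMSO ≤0.1% final) for 48 h; TCA fixation (10% final, 60 min, 4 °C), 0.4% SRB in 1% acetic acid, solubilized in 10 mM Tris base, absorbance 515-564 nm; growth = (Ti−Tz)/(C−Tz)×100; IC50 from sigmoidal variable-slope fit; triplicates, ≥2 independent experiments.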

MCF7 [1] = assay: Antiproliferative activity against human MCF7 cells after 48 hrs by SRB assay; format: functional, cell-based; conditions: MCF7, 48 h; in short: as §1
184B5 = assay: Antiproliferative activity against human 184B5 cells after 48 hrs by SRB assay; format: cell-based; conditions: 184B5, 48 h; in short: as §1
MDA-MB-468 = assay: Antiproliferative activity against human MDA-MB-468 cells after 48 hrs by SRB assay; format: functional, cell-based; conditions: MDA-MB-468, 48 h; in short: as §1
MCF7 [2] = assay: Anticlonogenic activity against human MCF7 cells at 0.39 to 1.5 uM after 12 hrs by crystal violet staining based assay; format: functional, cell-based
In short: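 Clonogenic assay: 1000 cells/well seeded, treated after overnight attachment for 12 h, then medium replaced and cells grown until control colonies were large enough; colonies stained with crystal violet.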

| SMILES | pIC50 (MDA-MB-231) | pIC50 (MCF7 [1]) | pIC50 (MDA-MB-468) | pIC50 (184B5) | Activity (MCF7 [2]) |
| --- | --- | --- | --- | --- | --- |
| COc1ccc2nc3cc(Cl)ccc3c(NCCCN3C(=O)CCSC3c3ccc(N(C)C)cc3)c2c1 (configuration not stated) | 5.58 | 5.51 | 5.45 | 4.88 |  |
| CCN(CC)CCCC(C)Nc1ccnc2cc(Cl)ccc12 (configuration not stated) [CHLOROQUINE PHOSPHATE] | 4.65 | 4.42 | 4.54 | 4.12 |  |
| COc1ccc2nc3cc(Cl)ccc3c(NCCCN3C(=O)CCSC3c3ccc(C)cc3)c2c1 (configuration not stated) | 5.31 | 5.26 | 5.16 | 5.25 |  |
| COc1ccc2nc3cc(Cl)ccc3c(NCCCN3C(=O)CCSC3c3ccncc3)c2c1 (configuration not stated) | 4.97 | 4.79 | 4.67 | 4.84 |  |
| CCN(CC)CCCC(C)Nc1c2ccc(Cl)cc2nc2ccc(OC)cc12 (configuration not stated) [QUINACRINE] | 5.49 | 5.38 | 5.40 | 5.30 | Active |
| COc1ccc2nc3cc(Cl)ccc3c(NCCCN3C(=O)CCSC3c3ccc(N(c4ccccc4)c4ccccc4)cc3)c2c1 (configuration not stated) | 5.48 | 5.73 | 5.77 | 5.51 |  |
| COc1ccc2nc3cc(Cl)ccc3c(NCCCN3C(=O)CCSC3c3c(Cl)cccc3Cl)c2c1 (configuration not stated) | 5.12 | 5.36 | 5.89 | 5.42 |  |
| COc1ccc2nc3cc(Cl)ccc3c(NCCCN3C(=O)CCSC3C3CCCCC3)c2c1 (configuration not stated) | 5.23 | 5.30 | 5.28 | 5.11 |  |
| COc1ccc2nc3cc(Cl)ccc3c(NCCCN3C(=O)CCSC3c3ccc(Br)cc3)c2c1 (configuration not stated) | 4.43 | 4.50 | 4.59 | 4.45 |  |
| COc1ccc2nc3cc(Cl)ccc3c(NCCCN3C(=O)CCSC3c3ccc([N+](=O)[O-])cc3)c2c1 (configuration not stated) | 5.33 | 5.15 | 5.03 | 4.71 |  |

Second part, led by results:

| pIC50 (MDA-MB-231) | pIC50 (MCF7 [1]) | pIC50 (MDA-MB-468) | SMILES | pIC50 (184B5) | Activity (MCF7 [2]) |
| --- | --- | --- | --- | --- | --- |
| 5.34 | 5.78 | 5.31 | COc1ccc2nc3cc(Cl)ccc3c(NCCCN3C(=O)CCSC3c3ccc[nH]3)c2c1 (configuration not stated) | 4.89 |  |
| 5.36 | 5.42 | 5.49 | COc1ccc2nc3cc(Cl)ccc3c(NCCCN3C(=O)CCSC3c3c(F)cccc3F)c2c1 (configuration not stated) | 4.53 |  |
| 5.27 | 5.30 | 5.34 | COc1ccc2nc3cc(Cl)ccc3c(NCCCN3C(=O)CCSC3c3ccc(F)cc3)c2c1 (configuration not stated) | 4.55 |  |
| 5.34 | 5.47 | 5.42 | COc1ccc2nc3cc(Cl)ccc3c(NCCCN3C(=O)CCSC3c3ccc(F)cc3F)c2c1 (configuration not stated) | 5.29 |  |
| 4.97 | 4.81 | 4.70 | COc1ccc2nc3cc(Cl)ccc3c(NCCCN3C(=O)CCSC3c3ccccc3Cl)c2c1 (configuration not stated) | 4.16 |  |
| 5.39 | 5.32 | 5.33 | COc1ccc2nc3cc(Cl)ccc3c(NCCCN3C(=O)CCSC3c3ccccc3)c2c1 (configuration not stated) | 5.03 |  |
| 5.45 | 5.47 | 5.35 | COc1ccc2nc3cc(Cl)ccc3c(NCCCN3C(=O)CCSC3c3ccc(Cl)cc3)c2c1 (configuration not stated) | 5.30 |  |
| 5.46 | 5.45 | 5.44 | COc1ccc2nc3cc(Cl)ccc3c(NCCCN3C(=O)CCSC3c3ccco3)c2c1 (configuration not stated) | 5.44 |  |
| 5.13 | 5.05 | 4.98 | COc1ccc2nc3cc(Cl)ccc3c(NCCCN3C(=O)CCSC3c3ccnc4ccccc34)c2c1 (configuration not stated) | 4.57 |  |
| 6.11 | 6.00 | 5.92 | COc1ccc2nc3cc(Cl)ccc3c(NCCCN3C(=O)CCSC3c3ccccc3[N+](=O)[O-])c2c1 (configuration not stated) | 5.74 |  |
| 5.51 | 5.73 | 5.43 | COc1ccc2nc3cc(Cl)ccc3c(NCCCN3C(=O)CCSC3c3ccc(Cl)cc3Cl)c2c1 (configuration not stated) | 5.37 |  |
| 5.46 | 5.37 | 5.28 | COc1ccc2nc3cc(Cl)ccc3c(NCCCN3C(=O)CCSC3c3c(F)cccc3Cl)c2c1 (configuration not stated) | 5.51 |  |
| 4.40 | 4.41 | 4.41 | COc1ccc2nc3cc(Cl)ccc3c(NCCCN3C(=O)CCSC3c3ccccc3Br)c2c1 (configuration not stated) | 4.81 |  |
| 5.39 | 5.64 | 5.57 | COc1ccc2nc3cc(Cl)ccc3c(NCCCN3C(=O)CCSC3c3ccccc3F)c2c1 (configuration not stated) | 4.45 |  |
